Results collected from several papers.
Lines come from different studies, so protocols differ.
Short transient receptor potential channel 5: Short transient receptor potential channel 5 (Mus musculus, UniProt Q9QX29)
Htr2a: 5-hydroxytryptamine receptor 2A (Htr2a, Mus musculus, UniProt P35363)

SMILES	target	test	test system	conditions	endpoint	value
CNCCCN1c2ccccc2CCc2ccccc21	Short transient receptor potential channel 5	ion current, inhibitor, patch clamp			IC50	10.3 µM
CN1CC[C@@]2(C)c3cc(OC(=O)Nc4ccccc4)ccc3N(C)[C@@H]12	Aldehyde dehydrogenase, mitochondrial (ALDH2, Homo sapiens, UniProt P05091)	enzyme activity, inhibitor, fluorescence			IC50	< 10 µM
Cc1ccc(OCC(=O)N[C@@H](Cc2c[nH]c3ccccc23)C(=O)OC(C)C)cc1	Cytochrome P450 3A4 (CYP3A4, Homo sapiens, UniProt P08684)	enzyme activity, inhibitor	human, liver microsomes	30 min, midazolam probe	IC50	> 50 µM
COc1cc2c(cc1OC)CN(CCc1ccc(NC(=O)c3cccc4c(=O)c5cccc(OC)c5[nH]c34)cc1)CC2	Beta-3 adrenergic receptor (ADRB3, Homo sapiens, UniProt P13945)	cell-free assay			Ki	> 10 µM
COc1cc(CCNC(C)c2ccccc2O)c(OC)cc1Br (centres unmarked)	Htr2a	G protein activation, agonist, BRET			EC50	0.00094 µM
CC(=O)c1c(C)c2cnc(Nc3ccc(C4CCN(CCS(C)(=O)=O)CC4)cn3)nc2n(C2CCCC2)c1=O	Cytochrome P450 1A2 (CYP1A2, Homo sapiens, UniProt P05177)	enzyme activity, inhibitor	human, liver microsomes		IC50	> 10 µM
COc1cc(CCN)c(OC)cc1C#N	Htr2a	G protein activation, agonist, BRET			EC50	0.32 µM
CN(C)CCCN1c2ccccc2CCc2ccccc21	Short transient receptor potential channel 5	ion current, inhibitor, patch clamp			IC50	11.7 µM
